This passage reports Ki, SI and NI results from ChEMBL document CHEMBL1145067, “3'-C-branched-chain-substituted nucleosides and nucleotides as potent inhibitors of Mycobacterium tuberculosis thymidine monophosphate kinase” (J Med Chem, 2003).

One assay addresses T1, Thymidylate kinase (Mycobacterium tuberculosis, UniProt P9WKE1).
T1 sequence (P9WKE1 whole entry): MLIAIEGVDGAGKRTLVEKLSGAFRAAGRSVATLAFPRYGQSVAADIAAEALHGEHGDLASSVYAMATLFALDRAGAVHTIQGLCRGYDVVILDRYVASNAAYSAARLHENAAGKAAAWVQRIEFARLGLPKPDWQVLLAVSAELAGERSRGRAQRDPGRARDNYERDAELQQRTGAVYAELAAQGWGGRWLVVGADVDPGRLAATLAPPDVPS
As to the kind of experiment: In Vitro inhibition of Thymidine […] Kinase of Mycobacterium tuberculosis (TMPKm). The gist of the method:
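Recombinant TMPKmt or human TMPKh overexpressed in E. coli. ATP was fixed at 0.5 mM and dTMP at 0.05 mM; analogues were varied over 0.01–4 mM.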

Assay [1] can be described thus: ratio of Ki (Ki TMPKh / KiTMPKmt) was determined.
Assay [2] in a line: ratio of Ki (Km TMPKh / Ki TMPKmt) was determined.
The target of assay [3] is Thymidylate kinase (Homo sapiens) (UniProt P23919). The assay can be described thus: In Vitro inhibition of […] (TMPKh); No inhibition at 4000 uM.
Sequence of Thymidylate kinase (Homo sapiens) (P23919 whole entry, looked up): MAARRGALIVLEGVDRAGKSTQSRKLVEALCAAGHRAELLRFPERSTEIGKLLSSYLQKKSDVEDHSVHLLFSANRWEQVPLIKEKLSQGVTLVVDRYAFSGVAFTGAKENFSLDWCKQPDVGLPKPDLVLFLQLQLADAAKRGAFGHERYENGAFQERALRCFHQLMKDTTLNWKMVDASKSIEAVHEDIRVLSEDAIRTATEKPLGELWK
A short description of assay [4]: ratio of Km (Km TMPKh / Km TMPKmt) was determined.

Usually Ki stands for the equilibrium dissociation constant of an inhibitor or competing ligand from its target. Read a high Ki as lower affinity. In turn, `Cc1cn([C@H]2C[C@H](CN=[N+]=[N-])[C@@H](COP(=O)(O)O)O2)c(=O)[nH]c1=O` had an inhibition constant (Ki) on Thymidylate kinase of 12 µM. The SI in assay [1] came to 2.7. The matching figures for `Cc1cn([C@@H]2O[C@H](COP(=O)(O)O)[C@@H](CN)[C@H]2O)c(=O)[nH]c1=O`: 315 µM and 0.9. In turn, `Cc1cn([C@H]2C[C@H](CN)[C@@H](COP(=O)(O)O)O2)c(=O)[nH]c1=O` came in with a Ki at Thymidylate kinase of 10.5 µM. Further, the SI in assay [1] turned out to be 0.4. The matching figures for `Cc1cn([C@H]2C[C@H](CF)[C@@H](COP(=O)(O)O)O2)c(=O)[nH]c1=O`: 15 µM and 2.7. The matching figures for `Cc1cn([C@H]2C[C@H](CN=[N+]=[N-])[C@@H](CO)O2)c(=O)[nH]c1=O`: 40 µM and 26. On Thymidylate kinase, `Cc1cn([C@H]2C[C@H](CO)[C@@H](COP(=O)(O)O)O2)c(=O)[nH]c1=O` displayed a Ki of 29 µM. The SI in assay [1] is 1.5. For `Cc1cn([C@H]2C[C@H](CN)[C@@H](CO)O2)c(=O)[nH]c1=O`, in that order: 57 µM and 3.9.

Regarding `Cc1cn([C@H]2C[C@H](N=[N+]=[N-])[C@@H](COP(=O)(O)O)O2)c(=O)[nH]c1=O`, the SI in assay [2] amounted to 1.2.

`Cc1cn([C@H]2C[C@H](CO)[C@@H](CO)O2)c(=O)[nH]c1=O` came in with a Ki on Thymidylate kinase of 41 µM. Besides, in assay [1], the SI was 10. Molecule `Cc1cn([C@H]2C[C@H](CCO)[C@@H](CO)O2)c(=O)[nH]c1=O` gave a Ki on Thymidylate kinase of 156 µM. Regarding `Cc1cn([C@@H]2O[C@H](CO)[C@@H](CN=[N+]=[N-])[C@H]2O)c(=O)[nH]c1=O`, in assay [3], the NI entry is “No inhibition at 4000 uM”. In addition, the affinity at Thymidylate kinase corresponds to a Ki of 770 µM. Take `Cc1cn([C@@H]2O[C@H](CO)[C@@H](CN)[C@H]2O)c(=O)[nH]c1=O`: on Thymidylate kinase, the Ki stood at 393 µM. Further, the SI in assay [1] came out at 0.3.

For `Cc1cn([C@H]2C[C@H](N=[N+]=[N-])[C@@H](CO)O2)c(=O)[nH]c1=O` [ZIDOVUDINE], on Thymidylate kinase, the Ki amounted to 28 µM. Same read-out and setting: for `Cc1cn([C@@H]2O[C@H](COP(=O)(O)O)[C@@H](CN=[N+]=[N-])[C@H]2O)c(=O)[nH]c1=O` the value was 116 µM. Turning to `Cc1cn([C@H]2C[C@H](O)[C@@H](COP(=O)(O)O)O2)c(=O)[nH]c1=O`, the SI in assay [4] amounted to 1.1.

`Cc1cn([C@H]2C[C@H](CF)[C@@H](CO)O2)c(=O)[nH]c1=O` registered a Ki on Thymidylate kinase of 45 µM. Moreover, the SI in assay [1] amounted to 21.6.
